Assay: Toxicity liver stage against HepG2, at 10uM
Format: cell-based
Design: test concentration 10 uM, cell line HepG2-A16-CD81EGFP
Conditions: human, HepG2-A16-CD81EGFP cells; read-out: INHIBITION
Summary of the method: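 Uninfected HepG2-A16-CD81EGFP cells, 3 × 10^3 per well, 1536-well, plated on prespotted compound at 10 μM final, parasite-free screening media added to match infected plates; puromycin 10 μM positive, DMSO 0.5% negative; run in parallel with 48 h PbLuc assay at 37 °C, 5% CO2; viability by CellTiter-Glo luminescence, normalized to controls.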

| SMILES | cytotoxicity at 10 µM [%] |
| --- | --- |
| Cn1ncc(N2CCOCC2)c(Cl)c1=O | -13.8 |
| COC(=O)[C@H]1CN(C(=O)NC(C)C)CCN1C(=O)CSC | -6.52 |
| CNC(=O)C(C)(C)N1CCC[C@H]1C(=O)NC1CCCC1 | -3.01 |
| CCNC(=O)N1C[C@@H]2OCC(=O)N(C)[C@@H]2C1 | 7.65 |
| CCNC(=O)NC[C@H]1COCc2nc3cc(C)ccc3n21 | 3.72 |
| CN1C[C@@H](O)[C@]2(CCN(C(=O)c3ccccc3)C2)S1(=O)=O | 0.148 |
| O=c1cc(Cn2ccnc2)nc2n1CCCN(Cc1ccco1)C2 | 7.77 |
| CC(=O)NCC(=O)N1CCOC2(CCCN(c3ccc(C)nn3)C2)C1 (configuration not stated) | 0.876 |
| CCC(=O)N1CCC2(CC1)CC(Oc1ccccc1)CO2 (configuration not stated) | 7.69 |
| CC(C)NC(=O)c1cc2c(s1)CCN2C(=O)CN(C)C | 1.94 |
| Cc1ccnc(C2COCCN2C)n1 (configuration not stated) | 3.59 |
| CC(C)C(=O)N1CCCc2c(cnn2-c2ccccc2)C1 | 11 |
| CNC(=O)C1(CCCc2ccccn2)CCN1Cc1coc(C)n1 (configuration not stated) | 19.7 |
| CCCc1cc(C(=O)NC(C)c2ccccc2)n(C)n1 (configuration not stated) | -4.45 |
| Cc1cc(C2CCN(S(=O)(=O)N(C)C)CC2)ccn1 | -13 |
| CCCn1cc(C(=O)N2CCCC2(C)c2nc(C)cc(N)n2)cn1 (configuration not stated) | -1.13 |
| Cc1cnc(-c2nc(O)c3c(n2)CN(C(=O)C2CCCO2)CC3)cn1 (configuration not stated) | -0.661 |
| Cn1cc(CN2CCCC(c3nccnc3-c3cccc(F)c3)C2)cn1 (configuration not stated) | 0.954 |
| CCc1noc(CCC(=O)N[C@@H]2CC[C@@H](n3ccnc3)[C@@H]2O)n1 | -15.5 |
| Cc1ccc2c(c1)C(=O)NCC1(CCN(C(=O)c3ccnn3C)CC1)O2 | -16.6 |
| O=c1[nH]c(N2CCCCC2)nc2c1CCN(Cc1cccnc1)C2 | -3.07 |
| CCCC(=O)N1CCN(Cc2cc(-c3ccncc3)nn2C)CC1 | -27.1 |
| CS(=O)(=O)N1CCN(Cc2cccs2)CC(C(N)=O)C1 (configuration not stated) | 18 |

| SMILES | cytotoxicity at 10 µM [%] |
| --- | --- |
| O=C(Cc1cccc(F)c1)N1CCCCC1c1ccn2ccnc2n1 (configuration not stated) | -0.619 |
| CCS(=O)(=O)CC(=O)Nc1ccc2oc(C3CC3)nc2c1 | -5.4 |
| CCn1nnnc1-c1cccc(NC(=O)CCc2cnn(C)c2)c1 | -6.19 |
| CS(=O)(=O)CCCNC(=O)Nc1sc2ccccc2c1Cl | 6.54 |
| COc1cc(CNC(=O)COC2CCCC2)ccc1O | -7.2 |
| CCOCCN(C)C(c1cccnc1)c1ccc(F)cc1F (configuration not stated) | 5.64 |
| CC(C)Cc1noc(CN2CCCC(CNS(N)(=O)=O)C2)n1 (configuration not stated) | -4.88 |
| COCCN(C)CC1CCCN1S(=O)(=O)c1cccc(F)c1F (configuration not stated) | 4.93 |
| COc1c(C2CCCN2CC(=O)N(C)c2nccs2)c(C)nn1C (configuration not stated) | 3.37 |
| Cn1ccc(C(=O)N2CCCC2c2ccc3c(c2)OCCO3)cc1=O (configuration not stated) | 12.3 |
| Cc1cc(NCCC(=O)NC2CCCCC2)nc(-c2ccncc2)n1 | -5.37 |
| CCOC(C)C(=O)Nc1ccc2c(ccn2CC)c1 (configuration not stated) | 0.877 |
| COC(=O)N1CCC(Nc2ccc(C#N)c(Cl)c2)C1 (configuration not stated) | -8.21 |
| CC(C)CC(CNC(=O)c1cccnc1Oc1cccnc1)N(C)C (configuration not stated) | 1.44 |
| CCOC(C)c1nc(CN2CCN(c3ncc(C)cn3)CC2)cs1 (configuration not stated) | -0.509 |
| CC(C)(C)N1CCN(C(=O)c2cccnc2-n2cncn2)CC1 | 4.22 |
| Cn1nc2c(cc1=O)CN(Cc1nc3ccccc3c(=O)[nH]1)CC2 | -7.64 |
| CCN1CCC(NC(=O)CN2CCCC(NS(C)(=O)=O)C2)CC1 (configuration not stated) | 2.94 |
| CC(C)CNC(=O)CNC(=O)NC(c1nccs1)C1CC1 (configuration not stated) | -6.66 |
| Cc1nc(C(=O)N(C)CC2CCCO2)nn1-c1ccccc1C(C)C (configuration not stated) | -3.62 |
| Cc1nccn1-c1cc(CNC(=O)C2CCC(=O)N2)ccn1 (configuration not stated) | -1.24 |
| Cc1cnc(C(=O)N2CCCN(Cc3cnn(C(C)C)c3)CC2)cn1 | 1.28 |
| CCc1cc(NC(=O)C2CCCN(C(=O)c3ccncc3)C2)[nH]n1 (configuration not stated) | -8.18 |

| SMILES | cytotoxicity at 10 µM [%] |
| --- | --- |
| COC(=O)Cc1cccc(NC(=O)Cc2cc(C)[nH]n2)c1 | -2.45 |
| Oc1ncccc1-c1nc(-c2cccc(CN3CCOCC3)c2)no1 | -11.8 |
| OCCCN(CCn1cncn1)c1ccccc1 | -4.04 |
| O=C(Nc1nnn[nH]1)c1ccc(-n2cccc2)c(F)c1 | -1.63 |
| Cc1nn(CN(CC2CCOC2)C2CC2)c(=O)c2ccccc12 (configuration not stated) | 4.77 |
| Cc1csc(N(C)C(=O)C(c2c(F)cccc2Cl)N(C)C)n1 (configuration not stated) | -44.3 |
| O=S(=O)(CC1CCCCO1)Nc1c(F)cccc1-n1cccn1 (configuration not stated) | 3.44 |
| Cc1nn(C)c(C)c1NC(=O)CN1CCc2c(nc(C(C)C)n2C)C1 | -8.02 |
| O=C(c1ccsc1)N1CCC2(CC1)CCN(S(=O)(=O)C1CC1)CC2 | -109 |
| O=C(N[C@@H]1CN(Cc2ccco2)[C@@H]2CCCO[C@@H]21)c1cscn1 | -105 |
| CN1CCN(Cc2cnc3n2CCN(C(=O)c2cscn2)C3)CC1 | -78.2 |
| O=C1CC(c2ccncc2)C2(CCN(Cc3cccnc3)CC2)N1 (configuration not stated) | 6.26 |
| Cn1cc(-c2nnn3c2COC(CNCc2nccs2)C3)cn1 (configuration not stated) | -4.89 |
| Cc1cc(C)n(CCCN(C)c2cc(C3CC3)ncn2)n1 | -0.609 |
| CN(C)CCn1ccnc1C1CCN(C(=O)CCC(F)(F)F)CC1 | -0.734 |
| O=S(=O)(c1cccnc1)N1CCCCC1CCN1CCOCC1 (configuration not stated) | -3.03 |
| CCC(C(=O)NCC1=CCN(C)CC1)c1ccccc1 (configuration not stated) | -7.66 |
| CO[C@H]1CN(C(C)C)C[C@@H]1NC(=O)Nc1ccc2oc(C)cc2c1 | 0.0448 |
| COc1ccc(N2CCN(C(=O)CCc3n[nH]c(C)n3)CC2=O)cc1 | -0.524 |
| Cc1ccc(C(C(=O)O)N(C)CCN2CCOCC2)c(F)c1 (configuration not stated) | 4.28 |
| O=C(NCc1csc(-c2cnccn2)n1)c1cnn2c1CCCC2 | 0.209 |
| O=C(O)CN(Cc1ccsc1)CC1CCCO1 (configuration not stated) | -4.39 |
| O=c1[nH]c(-c2ccccc2)nc2c1CCN(S(=O)(=O)N1CCCC1)C2 | 3.86 |

| SMILES | cytotoxicity at 10 µM [%] |
| --- | --- |
| CCc1ccc(CN(C)C(=O)c2ccc(CSc3nnc[nH]3)o2)nc1 | -2.19 |
| O=C(O)c1ccnc(-c2ccnc(NCCc3ccc(F)cc3)n2)c1 | 1.74 |
| COc1ccccc1-c1ccc(NCc2cn3c(n2)SCC3)nn1 | 8.62 |
| CC(C)c1nnc(NCc2cc3n(n2)CCN(C2CCCCC2)C3)s1 | -4.63 |
| Cc1ccccc1-n1cc(-c2ccnc(N[C@@H](CO)C(C)C)n2)cn1 | -3.39 |
| CN(C)C(=O)c1cccnc1-c1ccc2c(c1)OCCO2 | 5.73 |
| COc1ccc(/C=C/CN2CCN(c3nccnc3C)CC2)cc1 | -8.47 |
| O=C1NC[C@@]2(C(=O)O)CN(Cc3cccc(OC4CCCC4)c3)C[C@@H]12 | -2.34 |
| Cc1nc(-c2ccccc2)sc1CNC1CCc2ncnn2C1 (configuration not stated) | -4.07 |
| O=C(NCC1CCOC1)c1csc(-c2ccc(Cl)cc2)n1 (configuration not stated) | -11.6 |
| O=C(Cc1ccc2c(c1)CCC2)NCCNc1cnccn1 | -0.037 |
| COCCN1CCC(CNC(=O)C2(c3ccc(F)cc3)CCC2)CC1 | -4.45 |
| CC1CN(CC(=O)Nc2ccncc2)CCN1Cc1nccn1C (configuration not stated) | -13.7 |
| CCS(=O)(=O)N1CCC(NC(=O)c2cc(C)ccc2O)CC1 | -8.92 |
| CCCc1noc(CN2CCN(CCO)CC2)n1 | -12.1 |
| O=C(Cc1ccc2c(c1)CCO2)N1CCN(c2nccs2)CC1 | -10.7 |
| CCn1ncc2c1CCCC2NCc1cc(C)ccc1OC (configuration not stated) | 1.8 |
| Cc1cnc(CN(C)C2CCN(CC(=O)Nc3nccs3)C2)o1 (configuration not stated) | -1.49 |
| CCc1n[nH]c(C2CN(Cc3nnc(C4CCC4)o3)CCO2)n1 (configuration not stated) | -6.28 |
| Cc1cccc(-c2noc(CN3CCCCC3Cn3cncn3)n2)c1 (configuration not stated) | -4.32 |
| CC(Cc1cccs1)NC(=O)CCn1cccn1 (configuration not stated) | -14.7 |
| CCc1n[nH]c(C2CN(CCCS(C)(=O)=O)CCO2)n1 (configuration not stated) | -3.48 |
| Clc1ccc(OCCNCCn2cccn2)cc1 | -14.4 |

| SMILES | cytotoxicity at 10 µM [%] |
| --- | --- |
| Cc1cc(CN2CCN(CCOc3cccc(C#N)c3)CC2)no1 | -11.6 |
| O=C(NCCN1CCc2ccccc2C1)c1scnc1Cl | -4.84 |
| O=C(c1ccc(Br)o1)N1CCCCC1Cn1cccn1 (configuration not stated) | -5.31 |
| CNS(=O)(=O)c1cccc(CNc2ccc(C(F)(F)F)nn2)c1 | -11.4 |
| CN1C(=O)CCC12CCC(NCc1ccsc1)CC2 (configuration not stated) | 3.56 |
| COCCN1CCc2ncnc(-c3ccccc3)c2CC1 | 9.99 |
| C[C@H]1CN(c2ccccn2)C[C@@]12CCN(c1cccnc1)C2=O | -2.62 |
| Cc1ccsc1C(=O)N1CCc2ncc(CN3CCCC3)n2CC1 | -111 |
| O=C1N(CC2CCCC2)CCC12CCN(c1ncc(F)cn1)CC2 | 11.2 |
| Cc1nnc(N2CCCC3(CN(Cc4nccs4)CCO3)C2)o1 (configuration not stated) | 2.08 |
| COc1ccc(CN2CCC3(CCN(c4cccnc4)C3=O)C2)cc1 (configuration not stated) | 5.16 |
| CN(C)c1ncc(-c2cccc(F)c2)c(C2CNCCO2)n1 (configuration not stated) | -29.9 |
| Cc1oncc1C(=O)N1CC[C@@H]2[C@@H]1CC(=O)N2Cc1cccnc1 | 5.44 |
| O=C1COC2(CCN(CC3CCC3)CC2)CN1c1cncnc1 | -1.11 |
| CN(C)C[C@H]1C[C@@H]2CN(Cc3ccoc3)C[C@@H]2O1 | 4.85 |
| CCN1CCC2(CC1)CC(COC)N(Cc1csc(C)n1)C2 (configuration not stated) | 6.68 |
| CCN1Cc2nccn2CC(COCc2csc(C)n2)C1 (configuration not stated) | 3.86 |
| COCC1CC2(CCN(Cc3ccccn3)CC2)CN1c1ncccn1 (configuration not stated) | 14.4 |
| Cc1nc(CO[C@@H]2CC[C@H]3[C@H]2OCCN3Cc2cccnc2)cs1 | -1.43 |
| O=C1NCC2(CCC(C(=O)N3CCCC(O)C3)CC2)Oc2ccccc21 (configuration not stated) | -24.1 |
